Experimental data as given in PMC10688270 (Neurochemical research, 2019).
“Also recorded” adds a separate entry of the source. Where two headings read alike, the source gives them in different places. Blank lines part the entries; values can stand above or below the molecule they belong to.

How the values were obtained:
SXc− [1] = target: T1, SXc− (Homo sapiens, UniProt Q9UPY5); assay: Inhibition of SXc−-mediated uptake of 3H-L-Glu into SNB19 cells; type: cell-based; details: for fold less effective than SAS: comparison of inhibition of SXc− with SAS
T1 sequence (Q9UPY5 1-501): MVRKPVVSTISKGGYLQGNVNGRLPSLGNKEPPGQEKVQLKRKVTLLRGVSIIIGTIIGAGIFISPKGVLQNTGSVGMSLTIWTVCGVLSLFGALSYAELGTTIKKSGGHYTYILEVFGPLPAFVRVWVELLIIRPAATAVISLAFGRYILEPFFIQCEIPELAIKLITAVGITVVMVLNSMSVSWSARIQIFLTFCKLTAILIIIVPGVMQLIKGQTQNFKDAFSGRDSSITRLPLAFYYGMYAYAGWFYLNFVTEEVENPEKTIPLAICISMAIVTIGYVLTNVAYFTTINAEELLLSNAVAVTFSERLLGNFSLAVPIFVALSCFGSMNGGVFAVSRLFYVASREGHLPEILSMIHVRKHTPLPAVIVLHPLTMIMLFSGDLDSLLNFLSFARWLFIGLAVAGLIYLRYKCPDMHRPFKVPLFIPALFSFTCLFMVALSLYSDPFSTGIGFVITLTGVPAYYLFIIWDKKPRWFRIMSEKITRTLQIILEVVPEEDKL
T1 sequence (P08195 1-529 partner): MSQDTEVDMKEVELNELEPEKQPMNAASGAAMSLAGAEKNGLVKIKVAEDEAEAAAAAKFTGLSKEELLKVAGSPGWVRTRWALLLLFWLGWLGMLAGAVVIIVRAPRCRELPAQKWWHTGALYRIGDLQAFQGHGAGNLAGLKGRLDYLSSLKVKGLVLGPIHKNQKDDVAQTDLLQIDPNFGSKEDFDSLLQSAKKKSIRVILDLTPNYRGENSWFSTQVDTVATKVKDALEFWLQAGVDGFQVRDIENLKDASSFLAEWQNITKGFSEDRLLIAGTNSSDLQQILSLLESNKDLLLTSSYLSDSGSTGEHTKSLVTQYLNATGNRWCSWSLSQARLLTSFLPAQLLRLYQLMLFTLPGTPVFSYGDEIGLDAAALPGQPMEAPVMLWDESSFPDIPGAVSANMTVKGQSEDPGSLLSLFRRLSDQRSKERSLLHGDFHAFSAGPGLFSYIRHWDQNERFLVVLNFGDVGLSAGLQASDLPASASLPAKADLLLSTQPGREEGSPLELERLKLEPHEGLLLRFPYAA
How it was run: (§1)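 Human SNB19 glioma cells were grown in DMEM/F-12 (pH 7.4) with 10% fetal calf serum at 37°C and 5% CO2. They were seeded at 3×10^4 cells/well and used after 3 days at 80–90% confluence. Cells were pre-incubated 5 min at 30°C in Na+-free (choline-Cl) HEPES-buffered Hank's salt solution, pH 7.4. Test compound was added simultaneously with 3H-L-Glu for 5 min at 30°C. Uptake was read by scintillation counting, normalised to BCA protein, and corrected by subtracting 4°C accumulation. Duplicate wells per experiment; n ≥ 3 experiments.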

SXc− [2] = target: T1, SXc−; assay: Kinetic analysis; type: cell-based; details: for Inhibitory Mechanism: V vs [S] and Lineweaver-Burk plots, SNB19 cells
How it was run: as §1

SXc− [3] = details: previous work; cited from earlier work
[4] = read-out: IC50 for the inhibition of SXc−-mediated uptake of 3H-L-Glu into SNB19 cells, Mean ± SEM (n ≥ 3), single concentration of L-Glu (100 μM), Na+-free buffer, 5 min, 30°C

IC50 (SXc− [1]; [4]): > 500 µM
Molecule: O=S(=O)(O)c1cc2cc(S(=O)(=O)O)c(O)cc2cc1O [3,6-dihydroxy-2,7-naphthylene-disulfonate]

inhibitory activity at SXc− (in words) (SXc− [1]; 3H-L-Glu uptake into SNB19 cells): inactive
IC50 (SXc− [1]; [4]): > 500 µM
Molecule: Nc1cc(S(=O)(=O)O)cc2cc(S(=O)(=O)O)cc(O)c12 [4-Amino-5-OH-2,7-naphthylene-disulfonate]

Inhibitory Mechanism (SXc− [2]): Noncompetitive (Mixed)
Inhibitory Mechanism (SXc− [2]; listed as #6): mixed inhibition
Molecule: Nc1ccc(N=Nc2ccc(-c3ccc(N=Nc4ccc(N)c5ccc(S(=O)(=O)O)cc45)cc3)cc2)c2cc(S(=O)(=O)O)ccc12 [AANS #6]

Inhibitory Mechanism (SXc− [2]): Competitive
Molecule: Nc1c(N=Nc2ccc([N+](=O)[O-])cc2)c(S(=O)(=O)[O-])cc2cc(S(=O)(=O)[O-])c(N=Nc3ccccc3)c(O)c12.[Na+].[Na+] [Acid Black 1]
Inhibitory Mechanism (SXc− [2]; listed as Acid Black): competitive mechanism; also recorded: competitive inhibition

IC50 (SXc− [1]; [4]): 191 ± 8 µM
Molecule: CC(=O)Nc1cc(S(=O)(=O)O)cc2cc(S(=O)(=O)O)c(N=Nc3ccccc3)c(O)c12 [Acid Red 1]

fold less effective than SAS (SXc− [1]): about 5 fold
IC50 (SXc− [1]; [4]): 30 ± 7 µM
Molecule: O=C(O)c1cc(N=Nc2cccc([N+](=O)[O-])c2)ccc1[O-].[Na+] [Alizarin Yellow GG]

IC50 (SXc− [1]; [4]): 130 ± 23 µM
Molecule: O=[N+]([O-])c1ccc(N=Nc2c(S(=O)(=O)O)cc3cc(S(=O)(=O)O)cc(O)c3c2O)cc1 [Chromotrope 2B]

IC50 (SXc− [1]; [4]): 21 ± 5 µM
Molecule: O=S(=O)(O)c1cc(O)c2c(O)c(N=Nc3ccccc3)c(S(=O)(=O)O)cc2c1 [Chromotrope 2R]

Molecule: Nc1c(/N=N/c2ccc(-c3ccc(/N=N/c4cc(S(=O)(=O)O)c5ccccc5c4N)cc3)cc2)cc(S(=O)(=O)O)c2ccccc12 [Congo Red]
block of glutamate uptake by SXc− (in words) (SXc− [3]): relatively poor blocker

IC50 (SXc− [1]; [4]): 155 ± 11 µM
Molecule: Nc1cc(S(=O)(=O)O)cc2cc(S(=O)(=O)O)c(N=Nc3cc([N+](=O)[O-])cc(Cl)c3O)c(O)c12 [Gallion]

IC50 (SXc− [1]; [4]): 38 ± 3 µM
Molecule: O=C(O)c1cc(N=Nc2ccc([N+](=O)[O-])cc2)ccc1O [Mordant Orange 1]

IC50 (SXc− [1]; [4]): > 250 µM
Molecule: COc1ccccc1N=Nc1c(S(=O)(=O)O)cc2cc(S(=O)(=O)O)cc(NC(C)=O)c2c1O [Pontacyl Carmine 2B]

IC50 (SXc− [1]): > 250 µM
Molecule: O=S(=O)(O)c1cc(O)c2c(O)c(/N=N/c3cccc4ccccc34)c(S(=O)(=O)O)cc2c1 [Pontacyl Violet 6R]

Ki (SXc− [2]): 10.4 ± 1.3 µM
Inhibitory Mechanism (SXc− [2]): Competitive
Inhibitory Mechanism (SXc− [2]; listed as SAS): competitive inhibition
Molecule: O=C(O)c1cc(/N=N/c2ccc(S(=O)(=O)Nc3ccccn3)cc2)ccc1O [Sulfasalazine]

Molecule: Chrome Yellow
fold less effective than SAS (SXc− [1]): about 5 fold
IC50 (SXc− [1]; [4]): 27 ± 4 µM
